This assay deals with Scavenger receptor class B member 1 (Mus musculus) (UniProt Q61009). The experiment in a line: SR-BI-mediated DiI-HDL uptake inhibitors, dose response, ldlA[mSR-BI] CHO cells, powder samples, set 5 (AID 588754). As to conditions: DiI-HDL uptake fluorescence, 3 h. The method in brief: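 Material: ldlA[mSR-BI] CHO cells expressing mouse SR-BI; buffer or medium: Ham's F12 with fatty acid-free BSA and HEPES; also added: DiI-labeled HDL at 10 µg/mL final; timing: 3 h at 37 °C; signal: bottom-read DiI fluorescence after washing, ex 550/em 595 nm; measure: HDL uptake fluorescence, decrease meaning inhibition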

Molecules are shown by their SMILES. Activity calls are given as the source filed them.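 Rule for the calls: active = fitted curve shows reduced dye-labelled HDL uptake, half-maximal concentration at most ten times top dose; inconclusive = flat curve with 30 to 70% inhibition, or unreliable fit; inactive = the rest.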

As usually defined, the AC50 is the concentration giving half of the maximal activity seen.

Scavenger receptor class B member 1 (Mus musculus), sequence (Q61009 whole entry, looked up): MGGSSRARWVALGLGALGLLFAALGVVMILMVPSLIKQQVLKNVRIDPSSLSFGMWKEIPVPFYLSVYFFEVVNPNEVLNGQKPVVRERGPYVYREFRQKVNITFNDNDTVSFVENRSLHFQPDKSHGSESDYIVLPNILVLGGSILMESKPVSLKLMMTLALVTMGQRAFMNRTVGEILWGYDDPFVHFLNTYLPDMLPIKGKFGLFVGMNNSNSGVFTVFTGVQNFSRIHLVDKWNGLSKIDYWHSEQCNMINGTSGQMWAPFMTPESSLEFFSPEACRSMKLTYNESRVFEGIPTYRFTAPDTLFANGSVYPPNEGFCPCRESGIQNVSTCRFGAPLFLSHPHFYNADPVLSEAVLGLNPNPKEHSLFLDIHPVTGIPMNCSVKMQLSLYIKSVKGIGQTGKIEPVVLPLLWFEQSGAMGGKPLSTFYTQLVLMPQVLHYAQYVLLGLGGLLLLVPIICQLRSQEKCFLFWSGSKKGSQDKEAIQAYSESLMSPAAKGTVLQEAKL

For the compound `CCC(=O)N1CCc2cc(-c3csc(NC(=O)c4cc5ccccc5o4)n3)ccc21`, the AC50 is 256 nM. For the compound `CCCCCCC1CCC/C1=N\NC(N)=S` (stereo not drawn), the AC50 is 16.6 nM. For the compound `COc1cc(OC)cc(C(=O)Nc2nc(-c3ccc4c(c3)CCN4C(C)=O)cs2)c1`, the AC50 was 207 nM. As for `COc1ccc(-c2cc(CC(=O)N(C3CCCCC3)C(C)C(=O)NC3CCCC3)no2)cc1OC` (stereo not drawn), the AC50 was 29.4 nM.

For `C[C@H](C(=O)NC1CCCC1)N(C(=O)Cn1nnc(-c2ccc3c(c2)OCO3)n1)C1CCCCC1`, the half-maximal activity concentration (AC50) was 18.9 nM.

For the compound `C[C@@H]1CN([C@H](C)CO)C(=O)c2cc(NC(=O)Cc3cn(C)c4ccccc34)ccc2O[C@H]1CN(C)S(=O)(=O)c1ccc(Cl)cc1`, the concentration at half-maximal activity (AC50) is 5.98 nM. Same read-out and setting: to `COc1ccc(-c2nnn(CC(=O)N(CC(=O)N(C)C3CCCC3)C3CCCCC3)n2)cc1OC` belongs 1610 nM; to `COc1ccc(-c2nnn(CC(=O)N(CC(=O)N3CCCCC3)C3CCCCC3)n2)cc1OC`, 9200 nM. The same measure, in the same setting: next, `CCC(=O)N1CCc2cc(-c3csc(NCc4cc(OC)cc(OC)c4)n3)ccc21`: 372 nM; `CCC(=O)N1CC(C)(C)c2cc(-c3csc(NC(=O)c4ccco4)n3)ccc21`: 20.3 nM; `CCNC(=O)N1CCc2cc(-c3csc(NC(=O)c4cc(OC)cc(OC)c4)n3)ccc21`: 2.28 nM.

For the compound `COC(=O)N1CCc2cc(-c3csc(NC(=O)c4cc(OC)cc(OC)c4)n3)ccc21`, the AC50 was 39 nM. Still for that read-out and setting: next, `CCC(=O)N1CCc2cc(-c3csc(NC(=O)c4ccc(F)c(OC)c4)n3)ccc21`: 25.8 nM. As to `COc1cc(OC)cc(C(=O)Nc2nc(-c3ccc4c(c3)CCN4C(=O)OC(C)(C)C)cs2)c1`, the AC50 is 0.909 nM. Same read-out and setting: to `CCC(=O)N1CCc2cc(-c3csc(NC(=O)c4cccc(OC)c4)n3)ccc21` belongs 35 nM; to `CCC(=O)Nc1ccc(-c2csc(NC(=O)c3cccc(OC)c3)n2)cc1`, 110 nM; to `CC(C(=O)NC1CCCC1)N(C(=O)Cn1nnc(-c2ccc3c(c2)OCO3)n1)C1CCCCC1` (stereo not drawn), 49.9 nM. Take `COc1c(NC(=O)C(=O)c2ccc(OCCN3CCOCC3)c3ccccc23)cc(C(C)(C)C)cc1NS(C)(=O)=O`: the “activity change, negative = inhibition” value (at 35 µM (top of the series)) is “inactive”.

Consider `CCC(=O)N1CC(C)(C)c2cc(-c3csc(NC(=O)c4cc(OC)cc(OC)c4)n3)ccc21`, for which the concentration at half-maximal activity (AC50) was 10.3 nM. Still for that read-out and setting: to `CCC(=O)N1CCc2cc(-c3csc(NC(=O)c4cc(OC)cc(OC)c4)n3)ccc21` belongs 42.6 nM; to `COCC(=O)N1CCc2cc(-c3csc(NC(=O)c4cc(OC)cc(OC)c4)n3)ccc21`, 2.81 nM; to `O=C(Nc1nc(-c2ccc3c(c2)CCN3)cs1)c1ccco1`, 21.1 nM. On the same count and under the same terms, to `COc1ccc(-c2nnn(CC(=O)N(C3CCCCC3)C(C)C(=O)NC3CCCC3)n2)cc1OC` (stereo not drawn) belongs 65.2 nM; to `Cc1ccc2oc(-c3cccc(NC(=O)c4cc(-n5cnnc5)ccc4Cl)c3)nc2c1`, 3620 nM. Still for that read-out and setting: next, `CCC(=O)N1CCc2cc(-c3csc(NC(=O)c4cc(OC)c(OC)c(OC)c4)n3)ccc21`: 2.76 nM; `CCC(=O)n1ccc2cc(-c3csc(NC(=O)c4cc(OC)cc(OC)c4)n3)ccc21`: 89.3 nM. As to `C[C@@H](C(=O)NC1CCCC1)N(C(=O)Cn1nnc(-c2ccc3c(c2)OCO3)n1)C1CCCCC1`, the AC50 is 2270 nM. Same read-out and setting: next, `O=C(CN(C(=O)Cn1nnc(-c2ccc3c(c2)OCO3)n1)C1CCCCC1)NC1CCCC1`: 60.2 nM; `COc1ccc(-c2nnn(CC(=O)N(CC(=O)NC3CCCC3)C3CCCCC3)n2)cc1OC`: 36.5 nM. With `COc1cc(OC)cc(C(=O)Nc2nc(-c3ccc4c(c3)CCN4C(=O)CN(C)C)cs2)c1`, the AC50 was 19.5 nM. For the compound `COc1ccc(-c2nc(CC(=O)N(C3CCCCC3)C(C)C(=O)NC3CCCC3)co2)cc1OC` (stereo not drawn), the AC50 is 148 nM. Still for that read-out and setting: to `CCC(=O)N1CCc2cc(-c3csc(NC(=O)c4cccc(OC(F)(F)F)c4)n3)ccc21` belongs 266 nM. Same read-out and setting: next, `CC(=O)N1CCc2cc(-c3nc(NC(=O)c4cccc(OC(F)(F)F)c4)sc3C)ccc21`: 26 nM.

The values are drawn from PubChem BioAssay AID588754 (Broad Institute, 2011).
